According to ChEMBL document CHEMBL3867440, “Hernandezine, a Bisbenzylisoquinoline Alkaloid with Selective Inhibitory Activity against Multidrug-Resistance-Linked ATP-Binding Cassette Drug Transporter ABCB1” (J Nat Prod, 2016):

Key:
[1] = molecular target: T1, ATP-dependent translocase ABCB1 (Homo sapiens, UniProt P08183); assay: Inhibition of ABCB1 in human NCI-ADR-RES cells assessed as potentiation of doxorubicin-induced cytotoxicity by measuring doxorubicin resistance ratio at 1000 nM after 72 hrs by MTT assay relative to parental OVCAR8 cells (reference value: 46); assay type: cell-based; conditions: ovcar-8, 72 h, 1 µM
T1 sequence (P08183 whole entry): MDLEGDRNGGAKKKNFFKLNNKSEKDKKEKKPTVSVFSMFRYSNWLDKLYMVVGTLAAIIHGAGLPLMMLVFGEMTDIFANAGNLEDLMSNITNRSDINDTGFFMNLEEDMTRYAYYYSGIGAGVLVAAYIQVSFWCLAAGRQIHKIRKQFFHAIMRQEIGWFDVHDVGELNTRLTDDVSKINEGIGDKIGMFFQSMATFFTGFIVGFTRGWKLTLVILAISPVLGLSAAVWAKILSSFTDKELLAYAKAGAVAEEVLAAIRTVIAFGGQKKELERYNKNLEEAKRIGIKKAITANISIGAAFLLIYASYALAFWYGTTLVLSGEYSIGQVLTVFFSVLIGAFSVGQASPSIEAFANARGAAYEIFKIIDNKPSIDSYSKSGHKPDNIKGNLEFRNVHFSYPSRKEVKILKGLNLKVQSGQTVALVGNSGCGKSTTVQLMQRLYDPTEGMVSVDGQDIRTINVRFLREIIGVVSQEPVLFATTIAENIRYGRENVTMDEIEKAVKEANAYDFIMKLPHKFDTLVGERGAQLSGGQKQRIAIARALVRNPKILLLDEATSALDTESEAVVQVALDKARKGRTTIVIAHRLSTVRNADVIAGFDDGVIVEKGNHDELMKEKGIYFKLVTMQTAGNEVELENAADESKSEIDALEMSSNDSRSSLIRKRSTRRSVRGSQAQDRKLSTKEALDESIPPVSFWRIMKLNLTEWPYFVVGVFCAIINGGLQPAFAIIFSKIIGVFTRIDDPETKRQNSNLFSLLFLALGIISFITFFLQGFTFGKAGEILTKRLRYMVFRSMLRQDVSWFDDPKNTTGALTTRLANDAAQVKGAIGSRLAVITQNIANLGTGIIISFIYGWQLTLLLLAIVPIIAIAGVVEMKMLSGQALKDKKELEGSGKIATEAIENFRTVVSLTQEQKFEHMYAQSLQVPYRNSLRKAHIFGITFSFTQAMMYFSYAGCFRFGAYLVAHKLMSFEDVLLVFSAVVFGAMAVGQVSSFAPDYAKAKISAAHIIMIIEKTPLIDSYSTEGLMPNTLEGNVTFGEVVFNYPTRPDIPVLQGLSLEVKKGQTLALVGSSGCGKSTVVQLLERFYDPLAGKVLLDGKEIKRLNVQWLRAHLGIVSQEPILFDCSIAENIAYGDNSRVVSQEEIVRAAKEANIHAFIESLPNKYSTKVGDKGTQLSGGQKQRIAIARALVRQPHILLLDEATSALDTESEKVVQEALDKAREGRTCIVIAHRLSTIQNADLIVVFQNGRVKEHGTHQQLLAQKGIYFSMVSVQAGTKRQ
Procedure, shortened: (§1)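 Cells were kept in drug-free DMEM with 10% FCS for 7 days before assay, then plated at 5000 cells/well for 24 h. Drug at various concentrations was added with a nontoxic fixed level of modulator for 72 h, and the read-out was MTT. IC50 came from fitted curves (≥3 experiments). RR = IC50 of the resistant line / IC50 of the parental line.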

[2] = molecular target: T1, ATP-dependent translocase ABCB1; assay: Inhibition of human ABCB1 transfected in HEK293 cells assessed as potentiation of doxorubicin-induced cytotoxicity by measuring doxorubicin resistance ratio at 1000 nM after 72 hrs by CCK8 assay relative to parental HEK293 cells (reference value: 96); assay type: cell-based; conditions: hek293, 72 h, 1 µM
[3] = molecular target: T1, ATP-dependent translocase ABCB1; assay: Inhibition of ABCB1 in human KBV1 cells assessed as potentiation of colchicine-induced cytotoxicity by measuring colchicine resistance ratio at 1000 nM after 72 hrs by MTT assay relative to parental KB-3-1 cells (reference value: 55); assay type: cell-based; conditions: kbv1, 72 h, 1 µM; procedure, shortened: as §1
[4] = tested on: KB 3-1; assay: Potentiation of colchicine-induced apoptosis in human KB-3-1 cells assessed as early apoptotic cells at 1 uM after 48 hrs by Annexin V-FITC/propidium iodide staining based FACS analysis (reference value: 30.5%); assay type: functional
[5] = tested on: KB 3-1; assay: Potentiation of colchicine-induced apoptosis in human KB-3-1 cells assessed as necrotic cells at 1 uM after 48 hrs by Annexin V-FITC/propidium iodide staining based FACS analysis (reference value: 4.9%); assay type: functional
[6] = tested on: KB 3-1; assay: Potentiation of colchicine-induced apoptosis in human KB-3-1 cells assessed as late apoptotic cells at 1 uM after 48 hrs by Annexin V-FITC/propidium iodide staining based FACS analysis (reference value: 25.7%); assay type: functional
[7] = molecular target: T1, ATP-dependent translocase ABCB1; assay: Inhibition of ABCB1 in human KBV1 cells assessed as potentiation of doxorubicin-induced cytotoxicity by measuring doxorubicin resistance ratio at 1000 nM after 72 hrs by MTT assay relative to parental KB-3-1 cells (reference value: 34); assay type: cell-based; conditions: kbv1, 72 h, 1 µM; procedure, shortened: as §1
[8] = tested on: KB-V1; assay: Induction of apoptosis in human KBV1 cells assessed as early apoptotic cells at 1 uM after 48 hrs by Annexin V-FITC/propidium iodide staining based FACS analysis (reference value: 5.3%); assay type: functional
[9] = tested on: KB 3-1; assay: Induction of apoptosis in human KB-3-1 cells assessed as early apoptotic cells at 1 uM after 48 hrs by Annexin V-FITC/propidium iodide staining based FACS analysis (reference value: 5.1%); assay type: functional
[10] = molecular target: T1, ATP-dependent translocase ABCB1; assay: Inhibition of ABCB1 in human NCI-ADR-RES cells assessed as potentiation of colchicine-induced cytotoxicity by measuring colchicine resistance ratio at 1000 nM after 72 hrs by MTT assay relative to parental OVCAR8 cells (reference value: 59); assay type: cell-based; conditions: ovcar-8, 72 h, 1 µM; procedure, shortened: as §1
[11] = tested on: KB-V1; assay: Induction of apoptosis in human KBV1 cells assessed as viable cells at 1 uM after 48 hrs by Annexin V-FITC/propidium iodide staining based FACS analysis (reference value: 86.1%); assay type: functional; conditions: KB-V1, 48 h, read-out: Activity
[12] = molecular target: T1, ATP-dependent translocase ABCB1; assay: Inhibition of ABCB1 in human NCI-ADR-RES cells assessed as potentiation of vincristine-induced cytotoxicity by measuring vincristine resistance ratio at 1000 nM after 72 hrs by MTT assay relative to parental OVCAR8 cells (reference value: 435); assay type: cell-based; conditions: ovcar-8, 72 h, 1 µM; procedure, shortened: as §1
[13] = tested on: KB 3-1; assay: Induction of apoptosis in human KB-3-1 cells assessed as late apoptotic cells at 1 uM after 48 hrs by Annexin V-FITC/propidium iodide staining based FACS analysis (reference value: 5.8%); assay type: functional
[14] = tested on: KB 3-1; assay: Potentiation of colchicine-induced apoptosis in human KB-3-1 cells assessed as viable cells at 1 uM after 48 hrs by Annexin V-FITC/propidium iodide staining based FACS analysis (reference value: 38.9%); assay type: functional; conditions: KB 3-1, 48 h, read-out: Activity
[15] = tested on: KB-V1; assay: Induction of apoptosis in human KBV1 cells assessed as late apoptotic cells at 1 uM after 48 hrs by Annexin V-FITC/propidium iodide staining based FACS analysis (reference value: 7.6%); assay type: functional
[16] = tested on: KB 3-1; assay: Induction of apoptosis in human KB-3-1 cells assessed as necrotic cells at 1 uM after 48 hrs by Annexin V-FITC/propidium iodide staining based FACS analysis (reference value: 0.7%); assay type: functional
[17] = tested on: KB-V1; assay: Induction of apoptosis in human KBV1 cells assessed as necrotic cells at 1 uM after 48 hrs by Annexin V-FITC/propidium iodide staining based FACS analysis (reference value: 1%); assay type: functional
[18] = tested on: KB 3-1; assay: Induction of apoptosis in human KB-3-1 cells assessed as viable cells at 1 uM after 48 hrs by Annexin V-FITC/propidium iodide staining based FACS analysis (reference value: 88.4%); assay type: functional; conditions: KB 3-1, 48 h, read-out: Activity
[19] = molecular target: T1, ATP-dependent translocase ABCB1; assay: Inhibition of ABCB1 in human KBV1 cells assessed as potentiation of vincristine-induced cytotoxicity by measuring vincristine resistance ratio at 1000 nM after 72 hrs by MTT assay relative to parental KB-3-1 cells (reference value: 356); assay type: cell-based; conditions: kbv1, 72 h, 1 µM; procedure, shortened: as §1
[20] = tested on: HEK293; assay: Inhibition of human wild-type ABCG2 transfected in HEK293 cells assessed as potentiation of mitoxantrone-induced cytotoxicity by measuring mitoxantrone resistance ratio at 3000 nM after 72 hrs by CCK8 assay relative to parental HEK293 cells

| SMILES | Ratio [1] | Ratio [2] | Ratio [3] | Activity [4] | Activity [5] | Activity [6] | Ratio [7] | Activity [8] | Activity [9] | Ratio [10] | viability at 1 µM [11] | Ratio [12] | Activity [13] | viability at 1 µM [14] | Activity [15] | Activity [16] | Activity [17] | viability at 1 µM [18] | Ratio [19] | Ratio [20] |
| --- | --- | --- | --- | --- | --- | --- | --- | --- | --- | --- | --- | --- | --- | --- | --- | --- | --- | --- | --- | --- |
| COc1cc2c(cc1OC)CN(CCc1ccc(NC(=O)c3cc(OC)c(OC)cc3NC(=O)c3cnc4ccccc4c3)cc1)CC2 [TARIQUIDAR] | 3 | 5 | 1 | 30.2% | 5.6% | 27% | 1 | 3.5% | 3.3% | 1 | 91.1% | 4 | 4.4% | 37.2% | 5.2% | 0.2% | 0.2% | 92.1% | 1 | – |
| COc1ccc2c3c([nH]c2c1)[C@H](C=C(C)C)N1C(=O)[C@@H]2CCCN2C(=O)[C@@H]1C3 | – | – | – | – | – | – | – | – | – | – | – | – | – | – | – | – | – | – | – | 7 |
